# Data from article PMC11847389 (BMC Chemistry, 2025).
# Columns and labels:
# [1] = Pharmacokinetic study of pirtobrutinib in rats; assay type: in vivo, Sprague–Dawley rats
# In short: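 Six male Sprague–Dawley rats (8 weeks, 230 g ± 10 g), fasted 12 h, got a single intragastric 10 mg·kg-1 suspension in 0.5% CMC-Na. Ophthalmic-vein blood (200 µL, EDTA-K2) was drawn pre-dose and at 0.25–48 h; plasma was frozen at -80 °C. Plasma underwent cold-methanol protein precipitation with IS, then C18 UHPLC-MS/MS (0.5–500 ng/mL calibration). Parameters came from non-compartmental analysis.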
# [2] = Stability of pirtobrutinib in rat plasma under different storage conditions; assay type: in vitro ADME; details: for Stability RE %: n = 6
# In short: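 Blank rat plasma was spiked 1:10 with working solution to make QCs of 1, 25 and 400 ng/mL, six replicates each. These were held at room temperature 4 h, in the autosampler at 4 °C 24 h, through three freeze-thaw cycles, or at -80 °C 30 days. Samples then underwent cold-methanol protein precipitation with IS and UHPLC-MS/MS; RSD% and RE% were reported.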
# [3] = ref package insert of JAYPIRCA, cited from earlier work
# [4] = in vitro, independent of concentration; ref package insert of JAYPIRCA; cited from earlier work
# [5] = tested on: CYP3A4, UGT1A8 and UGT1A9; details: ref package insert of JAYPIRCA; cited from earlier work
# [6] = cited from earlier work
# mutant BTK C481S = details: cited from earlier work
# mutant BTK C481T = details: cited from earlier work
# mutant BTK C481R = details: cited from earlier work
# CLL/SLL patients = details: 323 patients; cited from earlier work
# [7] = tested on: patients with covalent BTKi-pretreated CLL; details: cited from earlier work
# [8] = male, Sprague-Dawley, rat, plasma, po, 10 mg/kg
structure (smiles),measurement,setting,value
COc1ccc(F)cc1C(=O)NCc1ccc(-c2nn([C@@H](C)C(F)(F)F)c(N)c2C(N)=O)cc1 [Pirtobrutinib],plasma concentration at last sampling timepoint,"[1]; 48 h after intragastric 10 mg·kg−1, LLOQ 0.5 ng/ml",below the LLOQ
same,concentration at 0.25 h,"[1]; male, Sprague-Dawley, rat, plasma, oral, 10 mg·kg−1",140 ng/mL
same,AUC(0-inf),[1]; [8],2350 ± 582 ng·h/mL
same,AUC(0-t),[1]; [8],2340 ± 578 ng·h/mL
same,Cmax,[1]; [8],344 ± 56.6 ng/mL
same,MRT inf,[1]; [8],5.15 ± 0.94 h
same,MRT last,[1]; [8],5.05 ± 0.923 h
same,Tmax,[1]; [8],1.08 ± 0.736 h
same,half-life,[1]; [8],2.95 ± 0.121 h
same,Stability RE %,"[2]; 1.0 ng/mL, autosampler 4 ℃, 24 h after preparation",-6.9%
same,Stability RE %,"[2]; 25 ng/mL, autosampler 4 ℃, 24 h after preparation",-9.4%
same,Stability RE %,"[2]; 400 ng/mL, autosampler 4 ℃, 24 h after preparation",-11.7%
same,"Stability RE% value, three QC samples","[2]; all four storage conditions, absolute (±) value",< 11.7%
same,Stability RE %,"[2]; rat plasma, 1.0 ng/mL, -80 ℃, 30 days",-1.8%
same,Stability RE %,"[2]; rat plasma, 1.0 ng/mL, room temperature, 4 h",0%
same,Stability RE %,"[2]; rat plasma, 1.0 ng/mL, three freeze-thaw",-3.7%
same,Stability RE %,"[2]; rat plasma, 25 ng/mL, -80 ℃, 30 days",9.4%
same,Stability RE %,"[2]; rat plasma, 25 ng/mL, room temperature, 4 h",1.7%
same,Stability RE %,"[2]; rat plasma, 400 ng/mL, three freeze-thaw",6.0%
same,Stability in plasma,[2]; several storage and handling conditions,stable
same,mean apparent clearance,[3]; (37.2%) printed as spread,2.05 L/h
same,median time to reach peak plasma concentration (tmax),[3]; range 0.833 to 4.15 h,approximately 2 h
same,effective half-life,[3],approximately 19 h
same,absolute bioavailability,"[3]; single oral 200 mg dose, range 75.9–90.9%",85.5%
same,human protein binding,[4],96%
same,metabolism in vitro,[5],primarily metabolized by CYP3A4 and direct glucuronidation by UGT1A8 and UGT1A9
same,permeability in vitro,[6],high
same,inhibition of autophosphorylation of Y223,mutant BTK C481S,can inhibit
same,inhibition of autophosphorylation of Y223,mutant BTK C481T,can inhibit
same,inhibition of autophosphorylation of Y223,mutant BTK C481R,can inhibit
same,dose-limiting toxicities,CLL/SLL patients,no dose-limiting toxicities
same,patients discontinuing medication due to treatment-related AEs,CLL/SLL patients,1%
same,ORR versus venetoclax monotherapy,[7],significantly higher
